Converted amounts (≈) assume the structure as drawn.
Key:
[1] = system: Escherichia coli; test: Antibacterial activity against Escherichia coli JM 109 after overnight incubation by disc diffusion method; type: functional
Procedure, shortened: (§1)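 Agar disc diffusion on beef extract–peptone medium (1% peptone, 0.3% beef extract, 0.5% NaCl, […]), compounds dissolved in sterile water; streptomycin sulfate positive control; plates incubated overnight at 37 °C, then MIC recorded (mg/L).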

[2] = system: Staphylococcus aureus; test: Antibacterial activity against Staphylococcus aureus ATCC 25923 after overnight incubation by disc diffusion method; type: functional; procedure, shortened: as §1
[3] = system: Candida albicans; test: Antifungal activity against Candida albicans ATCC 76615 after 48 hrs by disc diffusion method; type: functional; conditions: ATCC 76615, 48 h
Procedure, shortened: (§2)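 Disc diffusion on modified Sabouraud-chloramphenicol agar (1% peptone, 2% glucose, […]), compounds as sterile-water stocks; fluconazole and polyoxin B positive controls; MIC (mg/L) recorded after 48 h at 37 °C.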

[4] = Inhibition of Saccharomyces cerevisiae CGMCC 2.145 chitin synthase assessed as UDP-GlcNAc conversion to chitin after 45 mins by ELISA
Procedure, shortened: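 Enzyme prepared from S. cerevisiae cells sonicated at 4 °C in 50 mM Tris–HCl pH 7.0 with protease inhibitors and PMSF; 55,000 g membrane pellet used. Wells hold UDP-GlcNAc plus 320 mM GlcNAc, compound in Tris buffer (final DMSO below 3%), 45 min at 37 °C. Chitin detected with HRP–wheat germ agglutinin, TMB read at 450 nm against a chitin standard curve; IC50 derived.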

[5] = system: Aspergillus flavus; test: Antifungal activity against Aspergillus flavus after 48 hrs by disc diffusion method; type: functional; procedure, shortened: as §2
[6] = system: Aspergillus flavus; test: Ratio of polyoxin B MIC to compound MIC for Aspergillus flavus; type: functional
[7] = system: Aspergillus flavus; test: Ratio of fluconazole MIC to compound MIC for Aspergillus flavus; type: functional
[8] = system: Bacillus; test: Antibacterial activity against Bacillus proteus after overnight incubation by disc diffusion method; type: functional; procedure, shortened: as §1
[9] = system: Bacillus spizizenii; test: Antibacterial activity against Bacillus subtilis ATCC 6633 after overnight incubation by disc diffusion method; type: functional; procedure, shortened: as §1
[10] = system: Cryptococcus neoformans; test: Antifungal activity against Cryptococcus neoformans after 48 hrs by disc diffusion method; type: functional; procedure, shortened: as §2
[11] = system: Staphylococcus aureus; test: Antibacterial activity against methicillin-resistant Staphylococcus aureus N315 after overnight incubation by disc diffusion method; type: functional
Procedure, shortened: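 Disc diffusion on beef extract-peptone agar (1% peptone, 0.3% beef extract, 0.5% NaCl, […]); compounds dissolved in sterile water; streptomycin sulfate positive control; plates incubated overnight at 37 °C, then MIC (mg/L) recorded.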

[12] = system: Pseudomonas aeruginosa; test: Antibacterial activity against Pseudomonas aeruginosa CR56 after overnight incubation by disc diffusion method; type: functional; procedure, shortened: as §1
[13] = system: Candida albicans; test: Ratio of polyoxin B MIC to compound MIC for Candida albicans ATCC 76615; type: functional
[14] = system: Candida albicans; test: Ratio of fluconazole MIC to compound MIC for Candida albicans ATCC 76615; type: functional

SMILES	MIC [1] [µg/mL]	MIC [2] [µg/mL]	MIC [3] [µg/mL]	IC50 [4] [µM]	MIC [5] [µg/mL]	Ratio [6]	Ratio [7]	MIC [8] [µg/mL]	MIC [9] [µg/mL]	MIC [10] [µg/mL]	MIC [11] [µg/mL]	MIC [12] [µg/mL]	Ratio [13]	Ratio [14]
CN(CC(=O)N(Cc1ccccc1)Cc1ccccc1)CC(O)Cn1c(=O)c2ccccc2n(C)c1=O.Cl (configuration not stated)	≥ 512	≥ 512	64	160	4	8	16	≥ 512	≥ 512	2	≥ 512	≥ 512	–	–
CCCN(CCC)C(=O)CN(C)CC(O)Cn1c(=O)c2ccccc2n(C)c1=O.Cl (configuration not stated)	≥ 512	≥ 512	> 512	390	32	–	–	≥ 512	≥ 512	16	≥ 512	≥ 512	–	–
CN(CC(=O)Nc1ccc([N+](=O)[O-])cc1)CC(O)Cn1c(=O)c2ccccc2n(C)c1=O.Cl (configuration not stated)	≥ 512	≥ 512	> 512	> 750	64	–	–	≥ 512	≥ 512	64	≥ 512	≥ 512	–	–
Cc1ccc(NC(=O)CN(C)CC(O)Cn2c(=O)c3ccccc3n(C)c2=O)cc1.Cl (configuration not stated)	≥ 512	≥ 512	32	80	32	–	–	≥ 512	≥ 512	2	≥ 512	≥ 512	–	–
OC(Cn1cncn1)(Cn1cncn1)c1ccc(F)cc1F [FLUCONAZOLE]	–	–	32 (≈ 104 µM)	–	64 (≈ 209 µM)	–	–	–	–	2 (≈ 6.53 µM)	–	–	–	–
CN(CC(=O)Nc1ccccc1Cl)CC(O)Cn1c(=O)c2ccccc2n(C)c1=O.Cl (configuration not stated)	≥ 512	≥ 512	64	260	32	–	–	≥ 512	≥ 512	2	≥ 512	≥ 512	–	–
CN(CC(=O)Nc1ccc(CC#N)cc1)CC(O)Cn1c(=O)c2ccccc2n(C)c1=O.Cl (configuration not stated)	≥ 512	≥ 512	4	120	8	–	–	≥ 512	≥ 512	4	≥ 512	≥ 512	4	8
CN(CC(=O)Nc1ccccc1[N+](=O)[O-])CC(O)Cn1c(=O)c2ccccc2n(C)c1=O.Cl (configuration not stated)	≥ 512	≥ 512	> 512	210	64	–	–	≥ 512	≥ 512	32	≥ 512	≥ 512	–	–
CN(CC(=O)Nc1ccccc1)CC(O)Cn1c(=O)c2ccccc2n(C)c1=O.Cl (configuration not stated)	≥ 512	≥ 512	32	> 750	> 512	–	–	≥ 512	≥ 512	64	≥ 512	≥ 512	–	–
CN(CC(=O)NCc1ccc(Cl)cc1)CC(O)Cn1c(=O)c2ccccc2n(C)c1=O.Cl (configuration not stated)	≥ 512	≥ 512	32	> 750	64	–	–	≥ 512	≥ 512	64	≥ 512	≥ 512	–	–
COc1ccc(NC(=O)CN(C)CC(O)Cn2c(=O)c3ccccc3n(C)c2=O)cc1.Cl (configuration not stated)	≥ 512	≥ 512	16	180	16	–	–	≥ 512	≥ 512	128	≥ 512	≥ 512	–	–

— ChEMBL document CHEMBL3286331, “Design, synthesis and evaluation of novel quinazoline-2,4-dione derivatives as chitin synthase inhibitors and antifungal agents” (Bioorg Med Chem, 2014)
